Test: Toxicity liver stage against HepG2, at 10uM
Type: cell-based
Set-up: test concentration 10 uM, cell line HepG2-A16-CD81EGFP
Conditions: human, HepG2-A16-CD81EGFP cells; read-out: INHIBITION
Summary of the method: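 Uninfected HepG2-A16-CD81EGFP cells, 3 × 10^3 per well, 1536-well, plated on prespotted compound at 10 μM final, parasite-free screening media added to match infected plates; puromycin 10 μM positive, DMSO 0.5% negative; run in parallel with 48 h PbLuc assay at 37 °C, 5% CO2; viability by CellTiter-Glo luminescence, normalized to controls.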

Row | Compound | cytotoxicity at 10 µM [%]
1 | CCOC(=O)CN1CCC2(CC1)CC(=O)c1ccc3ccccc3c1O2 | 3.33
2 | O=C(Cc1c(F)cccc1Cl)Nc1cc(N2CCOCC2)ncn1 | 3.36
3 | CC(=O)N1CCC2(CC1)CN(C(=O)C1CC1)c1ccc(F)cc12 | 2.05
4 | CN1CCC2(CCN(C(=O)c3ccccc3)CC2)C1 | -2.36
5 | Cc1cc(CN2C[C@@H]3COC[C@]3(COCC(=O)N(C)C)C2)no1 | 1.44
6 | O=C1CC(c2ccccc2)c2sc(C(=O)O)c(-c3ccccc3)c2N1 (stereo unspecified) | -2.31
7 | Cc1ccc(CN2CCC3(CC(C(=O)NCC4CC4)=NO3)C2)cc1C (stereo unspecified) | 3.84
8 | CN1CCc2nc3c(c(N)c2C1)CCCN3C | 11.3
9 | CCn1ncc(Nc2[nH]cnc3nncc2-3)c1C | 7.29
10 | Cc1cc(C)n(CCC(=O)N2CCCC(c3nc(C(C)C)no3)C2)n1 (stereo unspecified) | 8.27
11 | Cc1ccc2cnn(CCC(=O)Nc3nc(C)c(C)s3)c2c1 | 2.57
12 | CN1CCCC(c2cccc(-c3ccccc3F)n2)C1 (stereo unspecified) | 2.58
13 | CC(C)c1nccn1CCC(=O)N1CCCCC1c1ccn[nH]1 (stereo unspecified) | 6.16
14 | Cn1nccc1C(=O)N1CCC(c2nnsc2S(C)(=O)=O)CC1 | -4.22
15 | Cc1cc(-c2ccccc2C(=O)O)nc(C2CCCN(C)C2)n1 (stereo unspecified) | -5.03
16 | CCc1cc(O)nc(C2CCCN2C(=O)COC)n1 (stereo unspecified) | -11.5
17 | Cc1ccccc1C(C#N)NC(=O)CCCOc1cccnc1 (stereo unspecified) | -0.398
18 | CCN(CC(=O)N(C)C)C(=O)c1ccc(-c2nc(C)cs2)cc1 | 6.98
19 | CC(Nc1nc2c(cnn2C)c(=O)[nH]1)c1ccccn1 (stereo unspecified) | 13.3
20 | CS(=O)(=O)N1CCC(C(=O)N2CCOc3ccccc32)CC1 | -0.595
21 | CC(C)(C)OC(=O)NCCC(=O)N(CCC#N)Cc1ccco1 | 3.12
22 | CCc1noc(CN(C)Cc2cc(Br)ccc2OC)n1 | 3.91
23 | Cc1cc(C)nc(NC2CC(=O)N(C(C)(C)C)C2)n1 (stereo unspecified) | -5.81

Row | Compound | cytotoxicity at 10 µM [%]
24 | c1ncc2c(n1)CN(Cc1cn3ccsc3n1)CC2 | 11.3
25 | CCN(CC)Cc1ccc(CNC(=O)C(C)(C)n2cc(Br)cn2)cc1 | 33.6
26 | Cc1nc(C)n(CC2CCCCN2CCCO)n1 (stereo unspecified) | 4.37
27 | NC(=O)COc1ccc(CNCc2c(F)cccc2F)cc1 | -5.03
28 | CCOC(C)c1noc(CN2CCNCC2)n1 (stereo unspecified) | 1.03
29 | CN(C)c1cccc(C(=O)Nc2cn(C)c(=O)n(C)c2=O)c1 | 3.34
30 | COc1ccc(CNC(=O)NCCc2nc(C)c(C)s2)cn1 | -0.0813
31 | O=C(c1cc(Cl)c2c(c1)OCCCO2)N(CC1CCOC1)C1CC1 (stereo unspecified) | -4.09
32 | N#Cc1nccnc1N1CCC(CSc2ccccc2)C1 (stereo unspecified) | 0.957
33 | CC(CC#N)N(C)Cc1ccccc1F (stereo unspecified) | 10.4
34 | CCC1CN(CC(=O)NCC(C)C)CCO1 (stereo unspecified) | 14.4
35 | Cn1cnc2c1CCN(Cc1ccc(Cl)c3cccnc13)C2 | 10.6
36 | O=C1CN(C(=O)CN(CC2CCC2)CC(F)(F)F)CCN1 | 0.821
37 | O=C(c1occc1CN1C(=O)Cc2ccccc21)N1CC(O)C1 | -4.43
38 | CCN(C(=O)CCCOC)C(c1ccc(Cl)cc1)c1ccccn1 (stereo unspecified) | -7.25
39 | CC(C)N(C)S(=O)(=O)N1CCCC1C(=O)N1CCSCC1 (stereo unspecified) | -16.5
40 | CC(c1ccccc1)N(C)C(=O)CNCCn1cccn1 (stereo unspecified) | 4.58
41 | COCCN1CCN(Cc2nc(-c3ccoc3)no2)CC1 | 16
42 | Cc1ccc(CNCc2nnc3n2CCCC3C(F)(F)F)s1 (stereo unspecified) | 20.7
43 | CC(O)CN1CCC(CNCc2ccc(S(C)(=O)=O)cc2)CC1 (stereo unspecified) | -21.4
44 | CC(C)Cn1c2c(ccc1=O)CC(NC(=O)c1ccsc1)CC2 (stereo unspecified) | -109
45 | COC[C@@]12CCC[C@@H]1CN(C(=O)Cc1ccco1)C2 | -102
46 | Cc1cccc(C(=O)N2C[C@H](NS(C)(=O)=O)[C@@H]3OCCC[C@@H]32)n1 | -77.4

Row | Compound | cytotoxicity at 10 µM [%]
47 | Cc1cc(CN2CCC(c3cc(Cc4ccccc4)n[nH]3)CC2)[nH]n1 | 7.54
48 | CCCOC(=O)N1CCCC(c2nnc(CN3CCOCC3)n2C)C1 (stereo unspecified) | 2.19
49 | COCCN1C[C@H](NC(=O)CCC(F)(F)F)[C@@H](C(C)C)C1 | 5.25
50 | O=C(NC1CCc2ccccc2C1)C1CCN(Cc2ccco2)CC1 (stereo unspecified) | -0.339
51 | Cc1cc(C)c2c(N3CCCN(C(=O)C4CCC4)CC3)ncnc2n1 | -10.7
52 | COc1ccccc1S(=O)(=O)N1CCC2(CC1)[C@H](O)C[C@@H]2O | 9.12
53 | CC(=O)Nc1ccc(CNCc2cccnc2N(C)C)cc1 | -7.49
54 | CC(=O)c1ccc(N2CCC3(CCC(=O)N(CCCO)C3)CC2)nc1 | 4.81
55 | CC(C)(O)CCc1cccc(C(=O)NCCC2=CSC3=NCCCN23)c1 | 9.17
56 | CCC(CO)N(Cc1ccccn1)C(=O)c1ccc(CSC)o1 (stereo unspecified) | -5.06
57 | CC(C)Cc1cc(C(=O)N2CCC(C(=O)N3CCOCC3)CC2)on1 | -8.61
58 | CCCc1nnc2sc(C3CCN(CCOC)CC3)nn12 | 6.76
59 | CCc1[nH]c2c(CNC(=O)C3CCCN(C)C3)cc(C)cc2c1C (stereo unspecified) | -15.6
60 | CC(C)n1ccnc1C1CCCN(c2cc(C(=O)NC3CC3)ccn2)C1 (stereo unspecified) | -0.352
61 | CC(C)[C@@H]1CN(c2ccc(F)cn2)C[C@H]1NS(C)(=O)=O | 3.69
62 | Cn1ncc2c(N3CCC(F)(F)CC3)nc(-c3ccncc3)nc21 | 9.74
63 | O=C(O)C1(Cc2ccc(F)cc2F)CCCN(Cc2ccccn2)C1 (stereo unspecified) | 7.65
64 | COc1ccccc1-n1nc(-c2ccco2)n(CC(N)=O)c1=O | 0.5
65 | C1CCC(c2nc3c(c(N4CC(N5CCOCC5)C4)n2)CCNCC3)C1 | -10.2
66 | COCC(=O)N[C@H]1C[C@@H](C(=O)NCCc2cccc(Cl)c2)N(C)C1 | 1.72
67 | CC(C)n1cnnc1Cn1c(=O)cnc2ccccc21 | -4.04
68 | CC(C)N1CCOC(CC(=O)N2CC(c3ccncc3)C2)C1 (stereo unspecified) | 7.44
69 | N[C@H]1CN(C(=O)c2ccccc2Oc2ccccc2)C[C@@H]1C1CC1 | -0.948

Row | Compound | cytotoxicity at 10 µM [%]
70 | COc1ccc(-c2cc(CN)ccc2F)c(OC)c1OC | 1.91
71 | CN(C)[C@H]1CCCCN(C(=O)c2cccc(N3CCS(=O)(=O)CC3)c2)C1 | 2.45
72 | Cc1ccc2c(C(=O)N(C)C)cc(-c3cnn(CCO)c3)nc2c1C | 3.69
73 | COCc1ncc(CN2CC[C@@](O)(COC)C(C)(C)C2)cn1 | -2.79
74 | C/C=C(\C)CN(CCN1CCOCC1)Cc1ccco1 | 11.1
75 | CCOC(=O)N1CCN(C(=O)C(CC)n2cccn2)CC1 (stereo unspecified) | -0.193
76 | CCCn1ncc(CN2CCCCC2CCCOC)c1C (stereo unspecified) | -15.2
77 | O[C@H]1[C@H](n2cc(-c3cccnc3)nn2)c2ccccc2C12CCNCC2 | -10.5
78 | Cc1ccc(NC2CCN(C(=O)C(C(C)C)n3cncn3)CC2)nn1 (stereo unspecified) | -3.01
79 | Cc1nc(C)n(CC2CCCN(Cc3cccc(F)c3F)C2)n1 (stereo unspecified) | -10.3
80 | CC(C(=O)NCc1ccc(N2CCCCCC2)nc1)n1cncn1 (stereo unspecified) | -11.2
81 | CCNC(=O)CN1CCN(Cc2nc3c(F)cccc3n2CC)CC1 | -11.5
82 | CN1CCOC(CNCc2cccc(OC(F)(F)F)c2)C1 (stereo unspecified) | -12
83 | CC1CN(C)CCN1C(=O)c1cnc2c(cnn2C2CCCC2)c1 (stereo unspecified) | -12.8
84 | CCN1CCC(NC(=O)CN2CCCC2Cn2nc(C)nc2C)CC1 (stereo unspecified) | -12.7
85 | CC(C)c1nnc2n1CCN(C(=O)c1ccnc(-n3ccnc3)c1)C2 | -29
86 | Cc1nc(-c2ccccc2)n(CC(=O)NC(C)C)n1 | -14.1
87 | COc1ccc(CNC(=O)Nc2cccnc2N2CCCC2)cc1OC | -24.6
88 | CC(=O)Nc1nc(CN(C)C2CCCN(c3cccnn3)C2)cs1 (stereo unspecified) | -11.1
89 | Cc1nc(CN(C)C2CCN(Cc3ccc4c(c3)CCC4)C2)no1 (stereo unspecified) | -18.2
90 | COC(=O)C(NC(=O)c1ccco1)c1cc(F)ccc1F (stereo unspecified) | -11.5
91 | O=C(c1cc2c(s1)CCC2)N1CCCCC1Cn1cccn1 (stereo unspecified) | -4.86
92 | Cn1ccc(C(=O)N2CCN(c3ncccn3)CC2)cc1=O | -11.6

Row | Compound | cytotoxicity at 10 µM [%]
93 | COc1cc(C(=O)N(C2CC2)C2CC(=O)NC2=O)ccc1C (stereo unspecified) | -3.58
94 | Cc1nc(C)n(CC2CCCN2CCOc2ccc(C#N)cc2)n1 (stereo unspecified) | -10.1
95 | CC(NC(=O)NCCCn1cncn1)c1ccccc1Cl (stereo unspecified) | 3.01
96 | Cc1nc(C(=O)N2CCCC(n3cncn3)C2)cs1 (stereo unspecified) | 5.7
97 | O=C1CCC2(CCC(NCc3ccc4c(c3)OCO4)CC2)N1 (stereo unspecified) | 1.97
98 | COCCNC(=O)[C@H]1C[C@H]2OCC[C@H]2N(Cc2ccoc2)C1 | -75.7
99 | Cn1ccnc1C(=O)N1C[C@@H]2CCN(c3cnccn3)C[C@@H]2C1 | -97
100 | O=C(CC1CCCC1)N1CCn2cc(Cn3cccn3)nc2C1 | -75.4
101 | O=C1COC2(COCCN(c3ccccn3)C2)CN1c1cccc(F)c1 (stereo unspecified) | -103
102 | O=C(c1ccoc1)N1CC[C@@H]2O[C@@H](COCCN3CCCC3)CC[C@@H]21 | -89.7
103 | CO[C@H]1CN(CC2CC2)[C@@H]2CCCO[C@H]12 | -118
104 | COCC(=O)N1CCn2c(CN3CCN(C)CC3)cnc2C1 | -70
105 | O=C(Nc1cccnc1)[C@H]1CN(Cc2ccco2)C[C@H]2OCC[C@@H]12 | -114
106 | Cc1ccc2c(n1)N(Cc1cccnc1)CCN(C(=O)C1CC1)C2 | -61.7
107 | CCc1ccc(CN2CC[C@H]3[C@H]2CC(=O)N3Cc2cccc(C)n2)o1 | -2.19
108 | CCOc1ccc(CN2CC[C@@H]3CC[C@H](C2)N3)cc1CO | 5.99
109 | Cc1noc(CN2C[C@@H]3CC[C@H]2CN(C2Cc4ccccc4C2)C3)n1 | 3.3
110 | COc1ccc(-n2cc3nc(N4CCCC4)[nH]cc-3c2=O)cc1Cl | 11.6
111 | COC(=O)Cn1c(=O)[nH]c2cn(-c3ccc(F)cc3)c(=O)n21 | 1.09

— ChEMBL document CHEMBL4513216, “Probing the Open Global Health Chemical Diversity Library for Multistage-Active Starting Points for Next-Generation Antimalarials” (ACS Infect Dis, 2020)
